According to ChEMBL document CHEMBL4052590, “Anti-Osteoporotic Activity of Harpagoside by Upregulation of the BMP2 and Wnt Signaling Pathways in Osteoblasts and Suppression of Differentiation in Osteoclasts” (J Nat Prod, 2017):
Activity calls are given as the source filed them. The rule behind the calls is not given here.

Legend:
[1] = test system: Mus musculus; experiment: Effect on TRAP activity in serum of OVX-induced bone loss ICR mouse model at 5 mg/kg, po for 12 weeks (reference value: 19.8 +/- 1.0 U/L); format: functional
[2] = test system: Osteoclast; experiment: Inhibition of RANKL/M-CSF-induced osteoclast differentiation in mouse bone marrow-derived osteoclasts assessed as downregulation of c-Fos protein expression up to 4 uM after 48 hrs by Western blot analysis; format: functional, cell-based
Outline: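 Mouse bone marrow cells were taken from 4-week-old mice and primed 24 h in 30 ng/mL M-CSF. They were then given 100 ng/mL RANKL plus 30 ng/mL M-CSF, with or without compound, for 48 h. Lysates were made in boiling SDS buffer and quantified by BCA. 40–50 μg was run on SDS-PAGE and immunoblotted on PVDF with β-actin reference and ECL read-out.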

[3] = test system: Mus musculus; experiment: Effect on osteocalcin level in serum of OVX-induced bone loss ICR mouse model at 2 mg/kg, po for 12 weeks by ELISA (reference value: 176.9 +/- 4.7 ng/ml); format: functional
[4] = species: Mus musculus; experiment: Activation of Wnt signaling pathway in mouse MC3T3-E1 cells assessed as increase in BMP2 protein expression up to 4 uM after 48 hrs in presence of ascorbic acid and beta-glycerophosphate by Western blot analysis; format: cell-based
Outline: (§1)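 MC3T3-E1 cells given 400 μM ascorbic acid plus 5 mM β-glycerophosphate, exposed to test compound or not for 48 h. Lysed in boiling SDS sample buffer, protein measured by BCA. 40−50 μg of lysate run on 8% or 10% SDS-PAGE and transferred to PVDF. Blocked in 5% milk, probed with primary antibodies for 3 h at room temperature or overnight at 4 °C, detected by ECL.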

[5] = species: Mus musculus; experiment: Activation of Wnt signaling pathway in mouse MC3T3-E1 cells assessed as increase in Runx2 protein expression up to 4 uM after 48 hrs in presence of ascorbic acid and beta-glycerophosphate by Western blot analysis; format: cell-based; outline: as §1
[6] = test system: MC3T3-E1; experiment: Downregulation of RANKL protein expression in mouse MC3T3-E1 cells up to 4 uM after 48 hrs in presence of ascorbic acid and beta-glycerophosphate by Western blot analysis; format: functional, cell-based; outline: as §1
[7] = test system: Mus musculus; experiment: Effect on […] level in serum of OVX-induced bone loss ICR mouse model at 2 mg/kg, po for 12 weeks by ELISA (reference value: 8.2 +/- 0.4 mg/dl); format: functional
[8] = test system: Mus musculus; experiment: Effect on osteocalcin level in serum of OVX-induced bone loss ICR mouse model at 5 mg/kg, po for 12 weeks by ELISA (reference value: 176.9 +/- 4.7 ng/ml); format: functional
[9] = test system: MC3T3-E1; experiment: Increase in OPG to RANKL mRNA expression ratio in mouse MC3T3-E1 cells up to 4 uM after 48 hrs in presence of ascorbic acid and beta-glycerophosphate by real-time PCR analysis; format: functional, cell-based
Outline: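 MC3T3-E1 cells stimulated with 400 μM ascorbic acid and 5 mM β-glycerophosphate, with or without compound, 48 h. TRIzol RNA, real-time RT-PCR: 40 cycles of 95 °C 20 s, 56 °C 20 s, 72 °C 30 s. Ct of each transcript […] β-actin Ct, expressed relative to control samples.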

[10] = test system: Mus musculus; experiment: Effect on calcium level in serum of OVX-induced bone loss ICR mouse model at 10 mg/kg, po for 12 weeks by ELISA (reference value: 9.3 +/- 0.3 mg/dl); format: functional
[11] = test system: Mus musculus; experiment: Effect on osteocalcin level in serum of OVX-induced bone loss ICR mouse model at 10 mg/kg, po for 12 weeks by ELISA (reference value: 176.9 +/- 4.7 ng/ml); format: functional
[12] = test system: Mus musculus; experiment: Anti-osteoporotic activity in po dosed OVX-induced bone loss ICR mouse model assessed as decrease in trabecular bone destruction in femur administered for 12 weeks by microcomputed tomography; format: functional, organism-based
[13] = test system: MC3T3-E1; experiment: Upregulation of beta-catenin protein expression in mouse MC3T3-E1 cells after 48 hrs in presence of ascorbic acid and beta-glycerophosphate by Western blot analysis; format: functional, cell-based
[14] = test system: MC3T3-E1; experiment: Antiosteoporotic activity in mouse MC3T3-E1 cells assessed as increase in alkaline phosphatase activity after 4 days using pNPP as substrate in presence of ascorbic acid and beta-glycerophosphate by colorimetric assay; format: functional, cell-based
Outline: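 MC3T3-E1 cells (2 × 10^4 cells/mL) in osteogenic medium (400 μM ascorbic acid, 5 mM β-glycerophosphate) with or without compound for 4 days. Fixed in 70% ethanol, lysed in Tris/0.1% Triton X-100 pH 7.5. ALP read as p-NPP to p-nitrophenol at 405 nm; protein by Bradford.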

[15] = test system: MC3T3-E1; experiment: Upregulation of OCN protein expression in mouse MC3T3-E1 cells up to 4 uM after 48 hrs in presence of ascorbic acid and beta-glycerophosphate by Western blot analysis; format: functional, cell-based
[16] = test system: MC3T3-E1; experiment: Antiosteoporotic activity in mouse MC3T3-E1 cells assessed as formation of mineralized nodule after 14 days in presence of ascorbic acid and beta-glycerophosphate by Alizarin red S staining-based microscopic method; format: functional, cell-based
Outline: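 MC3T3-E1 cells (2 × 10^4 cells/mL) in 400 μM ascorbic acid and 5 mM β-glycerophosphate, with or without compound, for 14 days. Fixed in 70% ethanol 30 min, stained 5 min with 2% Alizarin red S (pH 4.0), viewed by microscopy. Stain extracted with 10% cetylpyridinium chloride, A570 read.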

[17] = species: Mus musculus; experiment: Activation of Wnt signaling pathway in mouse MC3T3-E1 cells assessed as increase in BMP2 mRNA expression after 48 hrs in presence of ascorbic acid and beta-glycerophosphate by real-time PCR analysis; format: cell-based
[18] = test system: Mus musculus; experiment: Effect on alkaline phosphatase activity in serum of OVX-induced bone loss ICR mouse model at 2 mg/kg, po for 12 weeks using p-NPP as substrate (reference value: 84.9 +/- 4.2 U/L); format: functional
[19] = species: Mus musculus; experiment: Activation of Wnt signaling pathway in mouse MC3T3-E1 cells assessed as upregulation of C-Myc protein expression after 48 hrs in presence of ascorbic acid and beta-glycerophosphate by Western blot analysis; format: cell-based
Outline: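 MC3T3-E1 cells with 400 μM ascorbic acid and 5 mM β-glycerophosphate, with or without compound, for 48 h. Whole-cell lysates (40−50 μg, BCA) separated by SDS-PAGE, blotted to PVDF. c-Myc and cyclin D1 probed with primary antibodies, then secondary antibody for 90 min, read by chemiluminescence.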

[20] = test system: MC3T3-E1; experiment: Downregulation of DKK1 protein expression in mouse MC3T3-E1 cells up to 4 uM after 48 hrs in presence of ascorbic acid and beta-glycerophosphate by Western blot analysis; format: functional, cell-based; outline: as §1
[21] = test system: Mus musculus; experiment: Effect on calcium level in serum of OVX-induced bone loss ICR mouse model at 2 mg/kg, po for 12 weeks by ELISA (reference value: 9.3 +/- 0.3 mg/dl); format: functional
[22] = test system: Mus musculus; experiment: Effect on TRAP activity in serum of OVX-induced bone loss ICR mouse model at 2 mg/kg, po for 12 weeks (reference value: 19.8 +/- 1.0 U/L); format: functional
[23] = species: Mus musculus; experiment: Activation of Wnt signaling pathway in mouse MC3T3-E1 cells assessed as increase in Smad protein expression up to 4 uM after 48 hrs in presence of ascorbic acid and beta-glycerophosphate by Western blot analysis; format: cell-based; outline: as §1

C[C@]1(OC(=O)/C=C/c2ccccc2)C[C@@H](O)[C@]2(O)C=CO[C@@H](O[C@@H]3O[C@H](CO)[C@@H](O)[C@H](O)[C@H]3O)[C@@H]21 [HARPAGOSIDE]
Activity [1]: 8.9 U/L | inhibition [2]: Active | Activity [3]: 170 ng/mL | Activity [4]: Active | Activity [5]: Active | Activity [6]: Active | Activity [7]: 7.9 mg/dL | Activity [8]: 162.7 ng/mL | Activity [9]: Active | Activity [10]: 10.3 mg/dL | Activity [11]: 156.9 ng/mL | Activity [12]: Dose-dependent effect | Activity [13]: Dose-dependent effect | Activity [14]: Dose-dependent effect | Activity [15]: Active | Activity [16]: Dose-dependent effect | Activity [17]: Dose-dependent effect | Activity [18]: 78.5 U/L | Activity [19]: Dose-dependent effect | Activity [20]: Active | Activity [21]: 9.3 mg/dL | Activity [22]: 10.4 U/L | Activity [23]: Active
